# Measurements: publication PMC8165011 (European journal of medicinal chemistry, 2021)
# Read-outs that look alike come from different tables or passages of the source.
# Key:
# Assay type in all cases: cell-based
# [1] = system: S. aureus ATCC 25923 (Sa23), antibiotic susceptible; assay: MIC assay
# [2] = system: S. aureus BAA-2312 (Sa12), antibiotic-resistant; assay: MIC assay
# [3] = system: S. aureus ATCC 33591 (Sa91); assay: MIC assay
# [4] = system: S. aureus ATCC 700699 (Sa99); assay: MIC assay; details: for MIC Sa99: S. aureus ATCC 700699
# [5] = system: S. aureus ATCC 33592 (Sa92); assay: MIC assay
# [6] = system: S. epidermidis ATCC 700296 (Se); assay: MIC assay
# [7] = system: Bacillus subtilis ATCC 6623 (Bs); assay: MIC assay
# [8] = system: vancomycin-resistant E. faecium ATCC 700221 (Ef21); assay: MIC assay
# [9] = system: antibiotic susceptible E. faecalis ATCC 29212 (Ef12); assay: MIC assay; details: for MIC Efl2: E. faecalis ATCC 29212; for MIC: Enterococcus faecalis, ATCC29212, read-out: MIC Efl2
# [10] = system: tested Gram-positive strains; assay: MIC assay, summary over the tested Gram-positive strains; details: for antimicrobial activity (in words): tested Gram-positive strains
# In short: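 CLSI standard broth microdilution. Test compound started at 50 µg/ml and serially diluted 2-fold. Run in triplicate.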
# [11] = system: S. aureus and E. faecalis biofilms; assay: Biofilm inhibition and destruction at 4x and 8xMIC; details: 4x and 8xMIC (data not shown)
# [12] = system: E. faecalis clinical isolates (VRE); assay: MIC against clinical isolates of E. faecalis; details: Enterococcus faecalis, VRE
# [13] = system: E. faecium clinical isolates (VRE); assay: MIC against clinical isolates of E. faecium; details: Enterococcus faecium, VRE
# [14] = system: S. aureus clinical isolates (MSSA, MRSA); assay: MIC against clinical isolates of S. aureus; details: Staphylococcus aureus, MRSA|MSSA
# [15] = system: S. aureus ATCC 25923 (MSSA); assay: Multistep
# [16] = system: S. aureus ATCC 700699 (MRSA); assay: Multistep; details: within two weeks of the start
# [17] = system: S. aureus ATCC 700699 (MRSA) stationary phase persister cells; assay: Persister cell killing assay; details: 64xMIC
compound,measurement,setting,value
4-[4-[(3-chloroanilino)methyl]-3-(p-tolyl)pyrazol-1-yl]benzoic acid [Compound 44],MIC Sa23,[1],1.56 µg/mL
same,MIC Sal2,[2],1.56 µg/mL
same,MIC Sa91,[3],0.78 µg/mL
same,MIC Sa99,[4],0.78 µg/mL
same,MIC Sa92,[5],1.56 µg/mL
same,MIC Se,[6],3.12 µg/mL
same,MIC Bs,[7],0.78 µg/mL
same,MIC Ef21,[8],0.78 µg/mL
same,MIC Efl2,[9],12.5 µg/mL
4-[4-[(3-fluoroanilino)methyl]-3-(p-tolyl)pyrazol-1-yl]benzoic acid [Compound 42],MIC Sa23,[1],3.12 µg/mL
same,MIC Sal2,[2],3.12 µg/mL
same,MIC Sa91,[3],3.12 µg/mL
same,MIC Sa99,[4],3.12 µg/mL
same,MIC Sa92,[5],3.12 µg/mL
same,MIC Se,[6],6.25 µg/mL
same,MIC Bs,[7],1.56 µg/mL
same,MIC Ef21,[8],6.25 µg/mL
same,MIC Efl2,[9],25 µg/mL
4-[4-[(4-chloroanilino)methyl]-3-(p-tolyl)pyrazol-1-yl]benzoic acid [Compound 45],MIC Sa23,[1],1.56 µg/mL
same,MIC Sal2,[2],1.56 µg/mL
same,MIC Sa91,[3],1.56 µg/mL
same,MIC Sa99,[4],1.56 µg/mL
same,MIC Sa92,[5],1.56 µg/mL
same,MIC Se,[6],3.12 µg/mL
same,MIC Bs,[7],0.78 µg/mL
same,MIC Ef21,[8],1.56 µg/mL
same,MIC Efl2,[9],6.25 µg/mL
4-[4-[(4-fluoroanilino)methyl]-3-(p-tolyl)pyrazol-1-yl]benzoic acid [Compound 43],MIC Sa23,[1],6.25 µg/mL
same,MIC Sal2,[2],3.12 µg/mL
same,MIC Sa91,[3],6.25 µg/mL
same,MIC Sa99,[4],6.25 µg/mL
same,MIC Sa92,[5],12.5 µg/mL
same,MIC Se,[6],12.5 µg/mL
same,MIC Bs,[7],1.56 µg/mL
same,MIC Ef21,[8],6.25 µg/mL
same,MIC Efl2,[9],25 µg/mL
"O=C(O)c1ccc(-n2cc(CNc3ccccc3)c(-c3ccc(C(F)(F)F)cc3)n2)cc1 [Compound 41, 4-[4-(anilinomethyl)-3-[4-(trifluoromethyl)phenyl]pyrazol-1-yl]benzoic acid]",MIC,[10]; read-out: MIC value as low as,≥ 3.12 µg/mL
"O=C(O)c1ccc(-n2cc(CNc3cccc(Br)c3)c(-c3ccc(C(F)(F)F)cc3)n2)cc1 [Compound 46, 4-{4-[(3-bromoanilino)methyl]-3-[4-(trifluoromethyl)phenyl]-1H-pyrazol-1-yl}benzoic acid]",MIC,[10]; read-out: MIC value as low as,≥ 0.78 µg/mL
"O=C(O)c1ccc(-n2cc(CNc3ccc(Br)cc3)c(-c3ccc(C(F)(F)F)cc3)n2)cc1 [Compound 47, 4-[4-[(4-bromoanilino)methyl]-3-[4-(trifluoromethyl)phenyl]pyrazol-1-yl]benzoic acid]",MIC,[10]; read-out: MIC value as low as,≥ 0.78 µg/mL
"O=C(O)c1ccc(-n2cc(CNc3cccc(C(F)(F)F)c3)c(-c3ccc(C(F)(F)F)cc3)n2)cc1 [Compound 48, 4-[4-[[3-(trifluoromethyl)anilino]methyl]-3-[4-(trifluoromethyl)phenyl]pyrazol-1-yl]benzoic acid]",MIC,"[4]; Staphylococcus aureus, ATCC700699, read-out: MIC Sa99",0.39 µg/mL
same,antimicrobial activity (in words),[10],potent activity
"NS(=O)(=O)c1ccc(NCc2cn(-c3ccc(C(=O)O)cc3)nc2-c2ccc(C(F)(F)F)cc2)cc1 [Compound 49, 4-[4-[(4-sulfamoylanilino)methyl]-3-[4-(trifluoromethyl)phenyl]pyrazol-1-yl]benzoic acid]",antimicrobial activity (in words),[10],almost eliminated the activity
"O=C(O)c1ccc(-n2cc(CNc3cccc(OC(F)(F)F)c3)c(-c3ccc(C(F)(F)F)cc3)n2)cc1 [Compound 50, 4-[4-[[3-(trifluoromethoxy)anilino]methyl]-3-[4-(trifluoromethyl)phenyl]pyrazol-1-yl]benzoic acid]",MIC,[10]; read-out: MIC values,0.78 to 3.12 µg/mL
"Cc1ccc(NCc2cn(-c3ccc(C(=O)O)cc3)nc2-c2ccc(C(F)(F)F)cc2)cc1Cl [Compound 58, 4-[4-[(3-chloro-4-methyl-anilino)methyl]-3-[4-(trifluoromethyl)phenyl]pyrazol-1-yl]benzoic acid]",antimicrobial activity (in words),[10],inhibited the growth of tested bacteria efficiently
"O=C(O)c1ccc(-n2cc(CNc3ccc(Br)c(C(F)(F)F)c3)c(-c3ccc(C(F)(F)F)cc3)n2)cc1 [Compound 63, 4-[4-[[4-bromo-3-(trifluoromethyl)anilino]methyl]-3-[4-(trifluoromethyl)phenyl]pyrazol-1-yl]benzoic acid]",MIC,[9],1.56 µg/mL
"O=C(O)c1ccc(-n2cc(CNc3ccc(C(=O)O)c(C(F)(F)F)c3)c(-c3ccc(C(F)(F)F)cc3)n2)cc1 [Compound 67, 4-[[1-(4-carboxyphenyl)-3-[4-(trifluoromethyl)phenyl]pyrazol-4-yl]methylamino]-2-(trifluoromethyl)benzoic acid]",antimicrobial activity (in words),[10],eliminated the activity
"O=C(O)c1ccc(-n2cc(CNc3ccc(N4CCOCC4)c(C(F)(F)F)c3)c(-c3ccc(C(F)(F)F)cc3)n2)cc1 [Compound 68, 4-[4-[[4-morpholino-3-(trifluoromethyl)anilino]methyl]-3-[4-(trifluoromethyl)phenyl]pyrazol-1-yl]benzoic acid]",antimicrobial activity (in words),[10],highly potent
"O=C(O)c1ccc(-n2cc(CNc3ccc(Br)c(Cl)c3F)c(-c3ccc(C(F)(F)F)cc3)n2)cc1 [Compound 75, 4-[4-[(4-bromo-3-chloro-2-fluoro-anilino)methyl]-3-[4-(trifluoromethyl)phenyl]pyrazol-1-yl]benzoic acid]",MIC,[9],1.56 µg/mL
same,biofilm inhibition and destruction,[11],> 95%
"O=C(O)c1ccc(-n2cc(CNc3cc(F)c(C(F)(F)F)cc3F)c(-c3ccc(C(F)(F)F)cc3)n2)cc1 [Compound 76, 4-[4-[[2,5-difluoro-4-(trifluoromethyl)anilino]methyl]-3-[4-(trifluoromethyl)phenyl]pyrazol-1-yl]benzoic acid]",MIC,[9],3.12 µg/mL
"O=C(O)c1ccc(-n2cc(CNc3cc(Cl)c(O)c(Cl)c3)c(-c3ccc(C(F)(F)F)cc3)n2)cc1 [Compound 78, 4-[4-[(3,5-dichloro-4-hydroxy-anilino)methyl]-3-[4-(trifluoromethyl)phenyl]pyrazol-1-yl]benzoic acid]",antimicrobial activity (in words),[10],inactivity
"Cc1onc(-c2ccccc2)c1C(=O)N[C@@H]1C(=O)N2[C@@H]1SC(C)(C)[C@@H]2C(=O)O [Oxa, Oxacillin]",MIC,"[12]; E. faecalis 1088051, VRE",64 µg/mL
same,MIC,"[12]; E. faecalis 1091563, VRE",64 µg/mL
same,MIC,"[12]; E. faecalis 1091720, VRE",64 µg/mL
same,MIC,"[12]; E. faecalis 1094112, VRE",> 64 µg/mL
same,MIC,"[12]; E. faecalis 1100440, VRE",> 64 µg/mL
same,MIC,"[13]; E. faecium 1088168, VRE",> 64 µg/mL
same,MIC,"[13]; E. faecium 1088228, VRE",> 64 µg/mL
same,MIC,"[13]; E. faecium 1088925, VRE",> 64 µg/mL
same,MIC,"[13]; E. faecium 1089544, VRE",> 64 µg/mL
same,MIC,"[13]; E. faecium 1091282, VRE",> 64 µg/mL
same,MIC,"[14]; S. aureus 1088064, MRSA",64 µg/mL
same,MIC,"[14]; S. aureus 1088610, MRSA",64 µg/mL
same,MIC,"[14]; S. aureus 1088888, MRSA",> 64 µg/mL
same,MIC,"[14]; S. aureus 1089106, MRSA",64 µg/mL
O=C(O)c1cn(C2CC2)c2cc(N3CCNCC3)c(F)cc2c1=O [ciprofloxacin],passage at which resistance started to develop,[15],7 passage
same,fold more resistant,[15]; within two weeks of the start,16 fold
same,fold more resistant,[16],16 fold
"CNC(C)C1CCC(N)C(OC2C(N)CC(N)C(OC3OCC(C)(O)C(NC)C3O)C2O)O1 (stereo not drawn) [gentamicin, reference compound]",effect on viability of MRSA persisters (in words),[17],did not affect the viability
